Assay outcomes deposited in PubChem by several laboratories.
procasp3 activ: activators of human procaspase-3. P42574. recombinant procaspase-3 D3A, Ac-DEVD-pNA absorbance 405 nm. activation, % at 8.5 µM. 330,000 compounds, 0.11% hits;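 active = activation above the mean of all tested compounds plus 3 SD, cut at about 21% in these data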
Target sequence (P42574 whole entry D9A/D28A/D175A): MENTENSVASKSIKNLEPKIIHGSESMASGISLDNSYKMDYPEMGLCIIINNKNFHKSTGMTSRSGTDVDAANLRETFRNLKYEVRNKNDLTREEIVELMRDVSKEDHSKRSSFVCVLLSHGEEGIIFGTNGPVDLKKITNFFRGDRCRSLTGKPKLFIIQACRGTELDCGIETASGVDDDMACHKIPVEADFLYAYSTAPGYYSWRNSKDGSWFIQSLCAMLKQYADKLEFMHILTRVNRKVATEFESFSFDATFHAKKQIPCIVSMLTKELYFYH
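Evaluation: percent activation relative to control range; Material: Procaspase-3 D3A mutant, all three cleavage aspartates alanine; Compound: single dose, 8.5 µM nominal compound, 0.8% DMSO; Replication: one well per compound; Signal: absorbance at 405 nm, 0 and 120 min; Schedule: 1 h preincubation plus 2 h reaction at 25 °C.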
sPLA2-III inh: Inhibits HGIII-sPLA2 liposome hydrolysis, primary screen; QFRET BODIPY PC-A2 liposome hydrolysis, fluorescence; inhibition, % at 12.2 µM; 370,000 compounds, 0.56% hits; AID 743126;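 active = inhibition above mean plus 3 SD of compounds lying within the high and low control bounds, cut at about 19% in these data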
Arrestin-AP2 inh: blocks beta-arrestin peptide binding to AP2 adaptin | FITC-arrestin peptide / GST-AP2 beads, flow cytometry; AP2 beta2 appendage carries R879A mutation | inhibition, % at 10 µM | 340,000 compounds, 0.31% hits | AID 504490;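 active = inhibition above a set limit, near 3 SD of compounds lacking own fluorescence, cut at about 54% in these data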
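System: GST-tagged AP2 beta2-adaptin appendage (R879A) on 4 µm glutathione beads / Reagent: FITC-arrestin peptide, 50 nM / Detection: HyperCyt-sampled flow cytometry, FL1 channel, ex 488/em 535 nm / Timing: 12 min plus 1 h, RT / Buffer or medium: PBS plus Tween 20 (0.05%) and BSA (0.1%)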
procasp7 counter: counter-screen for procaspase-3 activators: activators of human procaspase-7; P55210; recombinant procaspase-7, Ac-DEVD-pNA absorbance 405 nm; D23A/D198A/D206A triple mutant, cannot self-cleave; scale: DMSO 0, 5 µM enzyme 100; activation, % at 8.5 µM; 330,000 compounds, 0.093% hits; AID 463210;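 active = percent activation above the screen-wide mean plus 3 SD, cut at about 25% in these data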
Target sequence (P55210 whole entry D23A/D198A/D206A): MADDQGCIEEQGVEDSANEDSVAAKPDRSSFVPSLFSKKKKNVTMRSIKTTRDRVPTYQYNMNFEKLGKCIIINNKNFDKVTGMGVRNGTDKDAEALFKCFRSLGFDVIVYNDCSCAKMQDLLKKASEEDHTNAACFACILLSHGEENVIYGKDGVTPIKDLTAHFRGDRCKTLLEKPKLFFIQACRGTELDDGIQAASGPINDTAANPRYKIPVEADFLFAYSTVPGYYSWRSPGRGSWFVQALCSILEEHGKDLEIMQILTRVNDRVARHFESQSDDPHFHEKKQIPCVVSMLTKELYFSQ
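System: Uncleavable procaspase-7 mutant enzyme; Amount: 2 µM procaspase-7 mutant as dispensed; Schedule: 1 h compound preincubation, 2 h substrate cleavage, 25 °C; Measured by: 405 nm absorbance of p-nitroaniline; Evaluation: percent activation from buffer-corrected 0–120 min absorbance change; Control set: low DMSO alone, high DMSO plus 5 µM PC-7.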
PLC-beta3 inh: blocks human PLC-beta3 enzyme activity; Q01970; Purified PLC-beta3, fluorogenic substrate, fluorescence; inhibition, % at 12.2 µM; 370,000 compounds, 0.18% hits; AID 720704
PLCg1 inh: inhibitors of human phospholipase C gamma1 | P19174 | purified PLC-gamma1, fluorogenic substrate, fluorescence | inhibition, % at 12.2 µM | 370,000 compounds, 0.84% hits; in the data active = inhibition above about 9.5%
PLCg1 ctr: counter-screen for PLC-beta3 inhibitors: inhibitors of human PLC-gamma1 | 3,300 compounds, 3.1% hits | shares compounds with PLCg1 inh | purified PLC-gamma1, fluorogenic substrate, fluorescence | inhibition, % at 12.3 µM | AID 743258; in the data active = inhibition above about 9.5%
PLCbeta3 conf: confirmation of human PLC-beta3 inhibitors; purified PLC-beta3, fluorogenic substrate fluorescence; shares compounds with PLCg1 inh; AID 743261; inhibition, % at 12.3 µM; 3,300 compounds, 1% hits
A number is an active result. Only some compounds are listed: those with a hit (about 1.9% of all), similar ones and a draw of the others. Cut-off read from the data, not from the text of the source, unless noted: active = inhibition above about 11%; inactive = the rest.

Results for COc1ccc(/C=N/NC(=O)C(=O)N2CCN(c3ccccc3OC)CC2)cc1 ?
procasp3 activ: inactive; sPLA2-III inh: inactive; Arrestin-AP2 inh: inactive; procasp7 counter: inactive; PLC-beta3 inh: inactive; PLCg1 inh: 12; PLCg1 ctr: inactive; PLCbeta3 conf: inactive

How did O=C(CNCCC1=CCCCC1)Nc1ccccc1N1CCCCC1 do in these assays?
procasp3 activ: inactive; sPLA2-III inh: inactive; Arrestin-AP2 inh: inactive; procasp7 counter: inactive; PLC-beta3 inh: inactive; PLCg1 inh: 12; PLCg1 ctr: inactive; PLCbeta3 conf: inactive

What do the screens show for `O=C(COc1ccccc1)NS(=O)(=O)c1ccccc1`?
procasp3 activ: inactive; sPLA2-III inh: inactive; Arrestin-AP2 inh: inactive; procasp7 counter: inactive; PLC-beta3 inh: inactive; PLCg1 inh: 10.0; PLCg1 ctr: inactive; PLCbeta3 conf: inactive

How did O=C(Cc1ccc(F)cc1)Nc1ccc(F)c([N+](=O)[O-])c1 do in these assays?
procasp3 activ: inactive; sPLA2-III inh: inactive; Arrestin-AP2 inh: inactive; procasp7 counter: inactive; PLC-beta3 inh: inactive; PLCg1 inh: 9.8; PLCg1 ctr: inactive; PLCbeta3 conf: inactive

How did COC(=O)c1c(C)[nH]c(C(C)=O)c1C do in these assays?
procasp3 activ: inactive; sPLA2-III inh: inactive; Arrestin-AP2 inh: inactive; procasp7 counter: inactive; PLC-beta3 inh: inactive; PLCg1 inh: 10.8; PLCg1 ctr: inactive; PLCbeta3 conf: inactive

Results for O=C(O)C(Cc1ccccc1)n1cnnn1 (stereo not given) ?
procasp3 activ: inactive; sPLA2-III inh: inactive; Arrestin-AP2 inh: inactive; procasp7 counter: inactive; PLC-beta3 inh: inactive; PLCg1 inh: 10; PLCg1 ctr: inactive; PLCbeta3 conf: inactive

Results for O=C(NNC1=NS(=O)(=O)c2ccccc21)c1ccc([N+](=O)[O-])cc1 ?
procasp3 activ: inactive; sPLA2-III inh: inactive; Arrestin-AP2 inh: inactive; procasp7 counter: inactive; PLC-beta3 inh: inactive; PLCg1 inh: inactive

What do the screens show for `COC(=O)[C@]12C[C@H](CC(=O)N3CCSCC3)C(=O)N(CCC3=CCCCC3)C1=C[C@H](C(C)C)O[C@@H]2C1CC1`?
sPLA2-III inh: inactive; PLC-beta3 inh: inactive; PLCg1 inh: inactive

How did COc1ccc(C(=O)NCC(=O)OCCCOC(=O)CNC(=O)c2ccc(OC)c(OC)c2)cc1OC do in these assays?
procasp3 activ: inactive; sPLA2-III inh: inactive; Arrestin-AP2 inh: inactive; procasp7 counter: inactive; PLC-beta3 inh: inactive; PLCg1 inh: 12.4; PLCg1 ctr: inactive; PLCbeta3 conf: inactive

What do the screens show for `COC(=O)c1cc(-c2ccccc2OC)c(=O)n2c1CCC2`?
sPLA2-III inh: inactive; PLC-beta3 inh: inactive; PLCg1 inh: inactive

What do the screens show for `CC(C)CC(NC(=O)c1ccccc1)C(=O)OCC(=O)Nc1ccc(Br)cn1` (stereo not given)?
procasp3 activ: inactive; sPLA2-III inh: inactive; Arrestin-AP2 inh: inactive; procasp7 counter: inactive; PLC-beta3 inh: inactive; PLCg1 inh: 10.7; PLCg1 ctr: inactive; PLCbeta3 conf: inactive

Results for CC1CCCCN1C(=O)Cn1nnc(-c2cccnc2)n1 (stereo not given) ?
procasp3 activ: inactive; sPLA2-III inh: inactive; Arrestin-AP2 inh: inactive; procasp7 counter: inactive; PLC-beta3 inh: inactive; PLCg1 inh: inactive

Results for Cc1cccc(NS(=O)(=O)c2ccc3c(c2)Cc2cc(S(=O)(=O)Nc4cccc(C)c4C)ccc2-3)c1C ?
procasp3 activ: inactive; sPLA2-III inh: inactive; Arrestin-AP2 inh: inactive; procasp7 counter: inactive; PLC-beta3 inh: inactive; PLCg1 inh: 10; PLCg1 ctr: inactive; PLCbeta3 conf: inactive

Results for O=S1(=O)CCN(CCc2ccccc2)CC1 ?
sPLA2-III inh: inactive; PLC-beta3 inh: 12; PLCg1 inh: inactive; PLCg1 ctr: inactive; PLCbeta3 conf: inactive

How did COc1ccc(C(C(=O)Nc2ccc(F)cc2)N2CCN(c3cccc(C(F)(F)F)n3)CC2)cc1 (stereo not given) do in these assays?
sPLA2-III inh: inactive; PLC-beta3 inh: inactive; PLCg1 inh: inactive

Results for COC(=O)[C@]12C[C@H](CC(=O)NCCc3ccccc3OC)C(=O)N(Cc3cccc4ccccc34)C1=C[C@H](C(C)C)O[C@@H]2C1CC1 ?
sPLA2-III inh: inactive; PLC-beta3 inh: inactive; PLCg1 inh: inactive

What do the screens show for `CCOC(=O)C(C)(C)n1nnc(-c2ccc([N+](=O)[O-])cc2)n1`?
procasp3 activ: inactive; sPLA2-III inh: inactive; Arrestin-AP2 inh: inactive; procasp7 counter: inactive; PLC-beta3 inh: inactive; PLCg1 inh: inactive

How did O=C1CCC[C@@H]2C=C[C@H](c3ccc(Br)cc3)[C@H]3CCN1[C@@H]32 do in these assays?
sPLA2-III inh: inactive; PLC-beta3 inh: inactive; PLCg1 inh: inactive

Results for O=C(O)c1cccc(NC(=O)c2ccccc2)c1 ?
sPLA2-III inh: inactive; Arrestin-AP2 inh: inactive; PLC-beta3 inh: inactive; PLCg1 inh: 11; PLCg1 ctr: inactive; PLCbeta3 conf: inactive

How did Cc1ccc(C(NC(=O)c2cccc(S(=O)(=O)N3CCN(C)CC3)c2)c2ccccc2)cc1 (stereo not given) do in these assays?
procasp3 activ: inactive; sPLA2-III inh: inactive; Arrestin-AP2 inh: inactive; procasp7 counter: inactive; PLC-beta3 inh: inactive; PLCg1 inh: 10; PLCg1 ctr: inactive; PLCbeta3 conf: inactive

Results for COc1ccc(CNC(=O)C2CCC(CNS(=O)(=O)c3ccc(C)cc3)CC2)cc1 (stereo not given) ?
procasp3 activ: inactive; sPLA2-III inh: inactive; Arrestin-AP2 inh: inactive; procasp7 counter: inactive; PLC-beta3 inh: inactive; PLCg1 inh: 10.2; PLCg1 ctr: inactive; PLCbeta3 conf: inactive

How did CC(C)(C)c1ccccc1OCC(O)CN1CCN(c2ccccn2)CC1 (stereo not given) do in these assays?
procasp3 activ: inactive; sPLA2-III inh: inactive; Arrestin-AP2 inh: inactive; procasp7 counter: inactive; PLC-beta3 inh: inactive; PLCg1 inh: 12.4; PLCg1 ctr: inactive; PLCbeta3 conf: inactive

Results for Cc1cc(NC(=O)c2ccccc2)ncc1NC(=O)c1cccs1 ?
procasp3 activ: inactive; sPLA2-III inh: inactive; Arrestin-AP2 inh: inactive; procasp7 counter: inactive; PLC-beta3 inh: 16; PLCg1 inh: inactive; PLCg1 ctr: inactive; PLCbeta3 conf: inactive

How did Cc1[nH]nc2c1C(c1ccccc1)N(Cc1ccccc1)C2=O (stereo not given) do in these assays?
sPLA2-III inh: inactive; PLC-beta3 inh: inactive; PLCg1 inh: inactive

Results for CCOC(=O)[C@]12CCC=C1N(Cc1ccc3c(c1)OCO3)C(=O)[C@H](CC(=O)NCCC(C)C)C2 ?
sPLA2-III inh: inactive; PLC-beta3 inh: inactive; PLCg1 inh: inactive

How did Cc1nc([N+](=O)[O-])cn1CCCCN1C(=O)c2ccccc2C1=O do in these assays?
procasp3 activ: inactive; sPLA2-III inh: inactive; Arrestin-AP2 inh: inactive; procasp7 counter: inactive; PLC-beta3 inh: inactive; PLCg1 inh: 11; PLCg1 ctr: inactive; PLCbeta3 conf: inactive
